Assay results as given in ChEMBL document CHEMBL5653630, “Activation of the p53-MDM4 regulatory axis defines the anti-tumour response to PRMT5 inhibition through its role in regulating cellular splicing” (Sci Rep, 2018).
Blank lines part the entries; values can stand above or below the compound they belong to. Active and inactive are the calls of the source. The rule behind the calls is not given here.

Assays:
Z-138 [1] = test: Antitumor activity against human Z138 cells xenografted in mouse at 25 to 50 mg/kg, po qd measured at 14 to 21 days; format: functional, organism-based; settings: dose lower […], dose upper 50.0 mg/kg, time 14-21 day
Z-138 [2] = test: In vivo inhibition of PRMT5 in human Z138 cells xenografted in mouse assessed as increase in p53 level at 100 mg/kg, po BID measured for 7 days by immunohistochemical analysis; format: functional, organism-based; settings: time 7.0 day
MDA-MB-468 = test: Induction of cell cycle arrest in human MDA-MB-468 cells assessed as decrease in 2n cell population measured upto 5000 nM measured for 2 to 7 days by propidium iodide staining based flow cytometric analysis; format: functional; settings: time 2-7 day
Z-138 [3] = test: Antitumor activity against human Z138 cells xenografted in mouse assessed as reduction in tumor volume at 50 to 100 mg/kg, po BID measured for 10 days; format: functional, organism-based; settings: dose 50-100 mg/kg, time 10.0 day
Z-138 [4] = test: Induction of cell cycle arrest in human Z138 cells assessed as decrease in 2n cell population measured upto 1000 nM measured for 2 to 5 days by propidium iodide staining based flow cytometric analysis; format: functional; settings: time 2-5 day
Z-138 [5] = test: Induction of cell cycle arrest in human Z138 cells assessed as accumulation of cells at G1 phase cells incubated for 1 to 10 days by propidium iodide staining based flow cytometric analysis; format: functional; settings: dose <= 1000.0 nM, time 1-10 day
JeKo-1 = test: Induction of cell cycle arrest in human JeKo-1 cells assessed as increase in 2n cell population measured upto 5000 nM measured for 3 days by propidium iodide staining based flow cytometric analysis; format: functional; settings: time 3.0 day
HOS = test: Antiproliferative activity against human HOS cells assessed as cell growth inhibition incubated for 10 days; format: functional; settings: 240 h, time 10 day
Outline: (§1)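 Outsourced panel run in 384-well plates. Cells were grown in RPMI-1640/10% FBS or a special medium at 37°C, 5% CO2. Compound was added 24 h after seeding as a 10-point, 3.16-fold series in 0.1% DMSO. Medium was refreshed and cells re-dosed at 168 h, with a time-zero plate kept. At 240 h cells were fixed, nuclei stained and imaged. gIC50 is growth midway between untreated and time zero, from a 4-parameter fit.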

C32 = test: Antiproliferative activity against human C32 cells assessed as cell growth inhibition incubated for 10 days; format: functional; settings: C32, 240 h, time 10 day
Outline: (§2)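 Cells kept in RPMI-1640 with 10% FBS, 2 mM L-alanyl-L-glutamine and 1 mM Na pyruvate (or a special medium) at 37°C, 5% CO2. Compound added 24 h after seeding, 10 concentrations in 3.16-fold dilution, 0.1% DMSO final. Medium replaced and cells re-dosed at 168 h; 240 h incubation. Nuclei fixed, dye-stained and imaged. gIC50 = growth midway between untreated and time-zero cell counts, from a 4-parameter fit.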

CAKI-2 = test: Antiproliferative activity against human CAKI-2 cells assessed as cell growth inhibition incubated for 10 days; format: functional; settings: CAKI-2, 240 h, time 10 day; outline: as §2
MHH-PREB-1 = test: Antiproliferative activity against human MHH-PREB-1 cells assessed as cell growth inhibition incubated for 10 days; format: functional; settings: MHH-PREB-1, 240 h, time 10 day
HCT-15 = test: Antiproliferative activity against human HCT-15 cells assessed as cell growth inhibition incubated for 10 days; format: functional; settings: HCT-15, 240 h, time 10 day; outline: as §1
DMS-114 = test: Antiproliferative activity against human DMS-114 cells assessed as cell growth inhibition incubated for 10 days; format: functional; settings: DMS-114, 240 h, time 10 day; outline: as §1
EM-2 = test: Antiproliferative activity against human EM-2 cells assessed as cell growth inhibition incubated for 10 days; format: functional; settings: EM-2, 240 h, time 10 day; outline: as §1
[6] = biological target: Protein arginine N-methyltransferase 5 (Homo sapiens) (UniProt O14744); test: Inhibition of PRMT5 in p53 knockout human Z138 cells effect on p21 expression at 500 nM incubated for 3 to 11 days by Western blot analysis; format: cell-based; settings: time 3-11 day
Sequence of Protein arginine N-methyltransferase 5 (Homo sapiens) (O14744 whole entry): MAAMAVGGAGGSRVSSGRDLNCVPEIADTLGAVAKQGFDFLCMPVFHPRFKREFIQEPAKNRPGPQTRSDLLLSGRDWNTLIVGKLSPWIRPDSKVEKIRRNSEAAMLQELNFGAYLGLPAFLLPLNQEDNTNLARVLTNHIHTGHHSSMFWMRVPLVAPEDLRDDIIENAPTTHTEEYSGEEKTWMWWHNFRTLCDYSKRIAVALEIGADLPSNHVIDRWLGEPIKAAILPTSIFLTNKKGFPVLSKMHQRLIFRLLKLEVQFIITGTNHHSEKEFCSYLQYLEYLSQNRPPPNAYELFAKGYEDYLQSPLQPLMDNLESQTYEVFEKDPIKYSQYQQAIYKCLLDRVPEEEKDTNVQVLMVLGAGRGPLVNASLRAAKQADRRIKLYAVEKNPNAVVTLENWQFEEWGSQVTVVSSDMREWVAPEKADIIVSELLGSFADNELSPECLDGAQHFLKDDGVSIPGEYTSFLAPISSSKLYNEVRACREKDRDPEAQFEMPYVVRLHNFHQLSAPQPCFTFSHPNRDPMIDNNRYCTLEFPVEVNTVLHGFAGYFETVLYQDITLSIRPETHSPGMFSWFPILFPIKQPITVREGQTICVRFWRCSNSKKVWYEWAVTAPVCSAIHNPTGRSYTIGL

[7] = Antiproliferative activity against human TE 381.T cells assessed as cell growth inhibition incubated for 10 days; format: functional; settings: 240 h, time 10 day
639-V = test: Antiproliferative activity against human 639-V cells assessed as cell growth inhibition incubated for 10 days; format: functional; settings: 240 h, time 10 day; outline: as §2
ASPC1 = test: Antiproliferative activity against human ASPC1 cells assessed as cell growth inhibition incubated for 10 days; format: functional; settings: ASPC1, 240 h, time 10 day; outline: as §2
WI-38 = test: Antiproliferative activity against human WI-38 cells assessed as cell growth inhibition incubated for 10 days; format: functional; settings: WI-38, 240 h, time 10 day
BPH-1 = test: Antiproliferative activity against human BPH-1 cells assessed as cell growth inhibition incubated for 10 days; format: functional; settings: BPH-1, 240 h, time 10 day; outline: as §2
C-33-A = test: Antiproliferative activity against human C-33-A cells assessed as cell growth inhibition incubated for 10 days; format: functional; settings: 240 h, time 10 day; outline: as §2
NCI-H747 = test: Antiproliferative activity against human NCI-H747 cells assessed as cell growth inhibition incubated for 10 days; format: functional; settings: NCI-H747, 240 h, time 10 day
OE19 = test: Antiproliferative activity against human OE19 cells assessed as cell growth inhibition incubated for 10 days; format: functional; settings: OE19, 240 h, time 10 day
SW 962 = test: Antiproliferative activity against human SW 962 cells assessed as cell growth inhibition incubated for 10 days; format: functional; settings: SW 962, 240 h, time 10 day
Calu-6 = test: Antiproliferative activity against human Calu-6 cells assessed as cell growth inhibition incubated for 10 days; format: functional; settings: Calu-6, 240 h, time 10 day; outline: as §1
[8] = biological target: Protein arginine N-methyltransferase 5 (Homo sapiens) (UniProt O14744); test: Inhibition of PRMT5 in human Z138 cells expressing full length MDM4 assessed as induction of p21 at 1 uM incubated for 4 days by Western blot analysis; format: cell-based; settings: time 4.0 day
[9] = biological target: Protein arginine N-methyltransferase 5 (Homo sapiens) (UniProt O14744); test: Inhibition of PRMT5 in human Z138 cells assessed as effect on hnRNP level by measuring fold change by LC-MS/MS analysis relative to control; format: cell-based
[10] = Antiproliferative activity against human MT-3 cells assessed as cell growth inhibition incubated for 10 days; format: functional; settings: MT-3, 240 h, time 10 day
ACHN = test: Antiproliferative activity against human ACHN cells assessed as cell growth inhibition incubated for 10 days; format: functional; settings: 240 h, time 10 day; outline: as §2
YAPC = test: Antiproliferative activity against human YAPC cells assessed as cell growth inhibition incubated for 10 days; format: functional; settings: 240 h, time 10 day
JAR = test: Antiproliferative activity against human JAR cells assessed as cell growth inhibition incubated for 10 days; format: functional; settings: 240 h, time 10 day
Outline: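 Eurofins-panel 10-day assay in 384-well plates. Cells grown in RPMI-1640 with 10% FBS, 2 mM L-alanyl-L-glutamine and 1mM Na pyruvate, or a special medium, at 37°C in 5% CO₂. Compound added 24 h after seeding, 10-point 3.16-fold series in 0.1% DMSO. Medium replaced and compound re-dosed at 168 h. Nuclei fixed and stained after 240 h, then imaged to give a relative cell count. gIC50 is the concentration giving growth midway between untreated and time-zero counts, from a 4-parameter fit.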

SW837 = test: Antiproliferative activity against human SW837 cells assessed as cell growth inhibition incubated for 10 days; format: functional; settings: SW837, 240 h, time 10 day

Compound: CC(=O)N1CCC(Nc2cc(C(=O)NC[C@H](O)CN3CCc4ccccc4C3)ncn2)CC1 [PEMRAMETOSTAT]
Activity (Z-138 [1]): Active
inhibition (Z-138 [2]): Active
Activity (MDA-MB-468): inactive
Activity (Z-138 [3]): Active
Activity (Z-138 [4]): Active
Activity (Z-138 [5]): Dose-Dependent Effect
Activity (JeKo-1): inactive

GI50 (HCT-15): 0.0684 µM
inhibition [6]: inactive
GI50 (ASPC1): 0.302 µM
GI50 (NCI-H747): 2.58 µM
GI50 (Calu-6): 0.206 µM
inhibition [8]: inactive
fold change (FC) [9]: -5.3
GI50 (ACHN): 0.0386 µM
GI50 (SW837): 0.102 µM
Compound: O=C(NC[C@H](O)CN1CCc2ccccc2C1)c1ccnc(NC2CCC2)c1
GI50 (HOS): 0.223 µM
GI50 (C32): 0.0141 µM
GI50 (CAKI-2): 0.114 µM
GI50 (MHH-PREB-1): 10 µM
GI50 (DMS-114): 1.01 µM
GI50 (EM-2): 0.094 µM
GI50 [7]: 0.147 µM
GI50 (639-V): 0.342 µM
GI50 (WI-38): 0.0185 µM
GI50 (BPH-1): 0.718 µM
GI50 (C-33-A): 0.228 µM
GI50 (OE19): 0.098 µM
GI50 (SW 962): 0.203 µM
GI50 [10]: 0.0464 µM
GI50 (YAPC): 0.168 µM
GI50 (JAR): 0.485 µM
